{"source": "paper PMC9804882", "about": "(Chemmedchem, 2022)", "key": {"[1]": {"molecular_target": "T1, labeled rabbit muscle actin (Oryctolagus cuniculus, UniProt P68135)", "test": "In vitro actin polymerization assay", "format": "biochemical", "conditions": "5 μM; for actin polymerization curve, RFU reached (lowest point/plateau): CTRL about 37,000 RFU", "summary_of_the_method": "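Labeled rabbit muscle actin incubated with test compound (5 μM) using a commercial polymerization kit. DMSO as negative control; latrunculin A and cytochalasin B (5 μM) as reference agents. Filament assembly followed by fluorescence (ex/em 365/410 nm) in kinetic mode for 1 h at room temperature; curves representative of three separate tests.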"}, "[2]": {"molecular_target": "T1, labeled rabbit muscle actin", "test": "In vitro actin depolymerization assay", "format": "biochemical", "conditions": "5 μM, added after 1 h polymerization", "summary_of_the_method": "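Labeled rabbit muscle actin first polymerized for 1 h under polymerization-assay conditions. Test compound (5 μM) then added, and fluorescence (ex/em 365/410 nm) monitored kinetically for another hour at room temperature. DMSO vehicle; latrunculin A and cytochalasin B (5 μM) as controls; three separate tests.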"}, "[3]": {"system": "MDA‐MB‐231 cells", "test": "MTT assay", "format": "cell-based, human", "summary_of_the_method": "(§1)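 Cells seeded in 48-well plates and serum-starved. They were then exposed for 72 h to test compound dissolved in DMSO over 0.1–200 μM, with viability read by MTT. IC50 calculated from concentration–response data; experiments in triplicate, reported as mean ± SD.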"}, "[4]": {"system": "MCF‐7 cells", "test": "MTT assay", "format": "cell-based, human", "summary_of_the_method": "as §1"}, "[5]": {"system": "MCF‐10A cells", "test": "MTT assay, cytotoxicity on normal cells", "format": "cell-based, human", "conditions": "72 h", "summary_of_the_method": "as §1"}, "[6]": {"system": "Escherichia coli (ATCC 25922)", "test": "MIC determination, broth dilution", "format": "cell-based", "conditions": "E. coli ATCC 25922, broth dilution, 37 °C 18 h", "summary_of_the_method": "(§2)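 Broth dilution per CLSI. Overnight LB cultures diluted to 4000 CFU/mL in 96-well plates, then exposed to test compound at 1, 5, 10, 20, 50 or 100 μg/mL for 18 h at 37 °C. Growth read at 600 nm against DMSO-vehicle growth control; compound-only sterility control; ampicillin as strain-sensitivity control. MIC: lowest concentration inhibiting visible growth; MBC: lowest fully bactericidal concentration. Five experiments, each in triplicate.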"}, "[7]": {"system": "Staphylococcus aureus (ATCC 23235)", "test": "MIC determination, broth dilution", "format": "cell-based", "conditions": "S. aureus ATCC 23235, broth dilution, 37 °C 18 h", "summary_of_the_method": "as §2"}, "[8]": {"system": "Enterococcus faecalis (ATCC 19433)", "test": "MIC determination, broth dilution", "format": "cell-based", "conditions": "E. faecalis ATCC 19433, broth dilution, 37 °C 18 h", "summary_of_the_method": "as §2"}, "[9]": {"system": "Gram‐positive and Gram‐negative bacteria (E. coli, S. aureus, E. faecalis)", "test": "MBC determination and ampicillin control, broth dilution, all strains", "format": "cell-based", "conditions": "all strains used, standard antibiotic control", "summary_of_the_method": "as §2"}, "[10]": {"system": "MCF‐7 cells", "test": "Immunofluorescence analysis of β‐actin", "format": "cell-based, human", "conditions": "MCF‐7, 24 h, IC50 value / 5 μM"}, "[11]": {"molecular_target": "T2, recombinant human topo I (Homo sapiens, UniProt P11387)", "T2 sequence (P11387 1-765)": "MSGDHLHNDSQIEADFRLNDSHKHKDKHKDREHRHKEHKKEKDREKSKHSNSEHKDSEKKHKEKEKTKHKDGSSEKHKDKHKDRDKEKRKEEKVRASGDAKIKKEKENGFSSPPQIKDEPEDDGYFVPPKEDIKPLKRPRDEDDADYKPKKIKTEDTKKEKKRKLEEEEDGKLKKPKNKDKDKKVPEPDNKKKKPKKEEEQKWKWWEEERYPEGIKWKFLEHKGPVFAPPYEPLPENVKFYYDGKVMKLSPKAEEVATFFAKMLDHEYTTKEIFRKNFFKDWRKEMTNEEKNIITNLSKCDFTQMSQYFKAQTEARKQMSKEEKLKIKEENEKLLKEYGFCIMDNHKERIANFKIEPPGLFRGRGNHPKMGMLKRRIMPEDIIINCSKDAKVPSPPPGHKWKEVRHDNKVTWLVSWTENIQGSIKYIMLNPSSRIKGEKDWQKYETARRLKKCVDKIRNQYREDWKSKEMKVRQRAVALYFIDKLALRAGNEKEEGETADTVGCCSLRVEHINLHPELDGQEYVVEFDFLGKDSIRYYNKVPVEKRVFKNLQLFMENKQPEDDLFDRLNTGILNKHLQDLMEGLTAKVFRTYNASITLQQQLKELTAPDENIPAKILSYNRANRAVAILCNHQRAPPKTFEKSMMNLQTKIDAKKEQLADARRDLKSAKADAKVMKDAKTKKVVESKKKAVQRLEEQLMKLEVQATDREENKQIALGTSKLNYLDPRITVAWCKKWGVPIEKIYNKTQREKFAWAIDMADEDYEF", "test": "Human topoisomerase I relaxation assay", "format": "biochemical", "conditions": "1 μM, supercoiled pHOT1 substrate", "summary_of_the_method": "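Supercoiled pHOT1 (0.25 μg) relaxed by 2 U recombinant human topo I, without or with test compound at 1 μM; DMSO vehicle control; relaxed-DNA marker run alongside. Products separated on 1% agarose in 1X TAE without ethidium bromide and visualized on a UV transilluminator.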"}, "[12]": {"molecular_target": "human topoisomerase II (Homo sapiens, UniProt P11388)", "sequence (P11388 whole entry)": "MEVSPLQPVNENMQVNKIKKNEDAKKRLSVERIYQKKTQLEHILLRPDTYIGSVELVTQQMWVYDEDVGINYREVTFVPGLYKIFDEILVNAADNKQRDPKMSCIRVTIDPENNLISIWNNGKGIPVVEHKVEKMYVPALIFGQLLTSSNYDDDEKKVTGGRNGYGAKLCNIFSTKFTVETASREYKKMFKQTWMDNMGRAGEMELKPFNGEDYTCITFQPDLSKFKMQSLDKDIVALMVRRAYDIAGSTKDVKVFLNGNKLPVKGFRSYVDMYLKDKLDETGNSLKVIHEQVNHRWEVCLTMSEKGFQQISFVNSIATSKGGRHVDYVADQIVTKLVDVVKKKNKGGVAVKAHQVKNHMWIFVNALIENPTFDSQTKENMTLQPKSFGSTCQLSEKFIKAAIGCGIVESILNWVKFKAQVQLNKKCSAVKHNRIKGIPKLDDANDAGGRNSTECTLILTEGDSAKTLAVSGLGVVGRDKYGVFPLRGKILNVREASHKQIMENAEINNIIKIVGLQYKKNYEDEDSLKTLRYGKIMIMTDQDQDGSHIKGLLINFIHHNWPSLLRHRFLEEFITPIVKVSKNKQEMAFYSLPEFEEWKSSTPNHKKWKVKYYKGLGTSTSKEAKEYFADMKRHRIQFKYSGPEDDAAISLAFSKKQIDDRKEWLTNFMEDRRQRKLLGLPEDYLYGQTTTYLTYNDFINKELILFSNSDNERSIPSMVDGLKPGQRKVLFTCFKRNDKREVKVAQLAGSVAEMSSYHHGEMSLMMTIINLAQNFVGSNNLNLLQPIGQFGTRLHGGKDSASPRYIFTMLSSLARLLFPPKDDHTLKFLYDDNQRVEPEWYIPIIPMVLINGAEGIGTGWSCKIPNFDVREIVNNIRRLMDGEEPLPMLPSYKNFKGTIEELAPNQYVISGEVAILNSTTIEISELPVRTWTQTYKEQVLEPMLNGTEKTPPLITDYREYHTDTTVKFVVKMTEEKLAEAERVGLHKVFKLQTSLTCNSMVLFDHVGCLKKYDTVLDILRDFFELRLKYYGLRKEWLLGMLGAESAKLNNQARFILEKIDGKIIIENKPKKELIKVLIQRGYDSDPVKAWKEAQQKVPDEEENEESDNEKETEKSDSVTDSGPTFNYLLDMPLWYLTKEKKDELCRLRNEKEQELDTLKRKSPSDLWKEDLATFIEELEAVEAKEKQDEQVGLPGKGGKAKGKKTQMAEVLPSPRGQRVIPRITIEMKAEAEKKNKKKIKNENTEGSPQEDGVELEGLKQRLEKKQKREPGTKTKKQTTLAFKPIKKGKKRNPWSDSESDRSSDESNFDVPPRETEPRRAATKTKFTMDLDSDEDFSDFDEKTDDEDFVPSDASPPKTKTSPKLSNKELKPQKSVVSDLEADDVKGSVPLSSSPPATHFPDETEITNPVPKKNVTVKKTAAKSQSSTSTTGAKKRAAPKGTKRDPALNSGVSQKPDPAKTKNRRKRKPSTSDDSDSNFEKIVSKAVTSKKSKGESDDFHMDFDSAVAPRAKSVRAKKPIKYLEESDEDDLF", "test": "Human topoisomerase II decatenation assay", "format": "biochemical", "conditions": "kDNA substrate", "summary_of_the_method": "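Decatenation of kinetoplast DNA (0.3 μg) by 3 U human topo II, with test compound at 1 or 10 μM or DMSO vehicle; linear and decatenated kDNA markers included. Gel: 1% agarose in 1X TAE with ethidium bromide (0.5 μg/ml), UV transilluminator read-out.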"}, "[13]": {"system": "MCF‐7 cells", "test": "TUNEL assay", "format": "cell-based, human", "conditions": "MCF‐7, 24 h, at IC50 value"}, "[14]": {"conditions": "MCF‐10A normal mammary epithelium, MTT"}}, "data": [{"compound": "C=C1[C@@H](C)[C@H]2[C@H](Cc3ccccc3)NC(=O)[C@]23OC(=O)/C=C/[C@H](O)CCC[C@@H](C)C/C=C/[C@H]3[C@@H]1O", "note": "[CB, cytochalasin B, reference compound]", "values": [{"measurement": "effect on actin polymerization", "setting": "[1]", "result": "totally impeded the actin polymerization"}, {"measurement": "actin polymerization curve, RFU reached (lowest point/plateau)", "setting": "[1]", "result": "approximately 20,000 RFU"}, {"measurement": "effect on actin depolymerization", "setting": "[2]", "result": "no relevant changes in RFU"}, {"measurement": "actin depolymerization curve, RFU reached", "setting": "[2]; initial value 28,000 RFU", "result": "about 28,000 RFU"}]}, {"compound": "N.N.[Cl][Pt][Cl]", "note": "[Cisplatin, reference compound]", "values": [{"measurement": "IC50", "setting": "[3]; MDA‐MB‐231, MTT, 72 h", "result": "28.7 ± 0.4", "unit": "µM"}, {"measurement": "IC50", "setting": "[4]; MCF‐7, MTT, 72 h", "result": "35.8 ± 0.7", "unit": "µM"}, {"measurement": "IC50", "setting": "[5]; [14]", "result": "81.3 ± 0.6", "unit": "µM"}]}, {"compound": "COC(Cn1ccn(C)[c]1=[Ag-2][I])c1ccccc1", "note": "(stereo not shown) [Compound 3, [N‐methyl,N’‐(2‐metoxy‐2‐phenyl)ethyl‐imidazole‐2‐ylidenesilver(I)] iodide]", "values": [{"measurement": "MIC", "setting": "[6]", "result": 5, "unit": "mg/L"}, {"measurement": "MIC", "setting": "[7]", "result": 5, "unit": "mg/L"}, {"measurement": "MIC", "setting": "[8]", "result": 10, "unit": "mg/L"}, {"measurement": "IC50", "setting": "[3]; MDA‐MB‐231, MTT, 72 h", "result": "52.6 ± 0.3", "unit": "µM"}, {"measurement": "IC50", "setting": "[4]; MCF‐7, MTT, 72 h", "result": "31.8 ± 0.8", "unit": "µM"}, {"measurement": "IC50", "setting": "[5]; [14]", "result": "> 200", "unit": "µM"}]}, {"compound": "C/C1=C/C(=O)O[C@@H]2C[C@@H](CC[C@H](C)/C=C\\C=C\\CC1)O[C@@](O)([C@@H]1CSC(=O)N1)C2", "note": "[Latrunculin A, reference compound]", "values": [{"measurement": "IC50", "setting": "[3]; Homo sapiens, MDA-MB-231, 72 h", "result": 0.024, "unit": "µM"}, {"measurement": "IC50", "setting": "[4]; Homo sapiens, MCF7, 72 h", "result": 0.14, "unit": "µM"}, {"measurement": "IC50", "setting": "[5]; Homo sapiens, MCF-10A", "result": 0.045, "unit": "µM"}, {"measurement": "effect on actin polymerization", "setting": "[1]", "result": "totally impeded the actin polymerization"}, {"measurement": "effect on actin depolymerization", "setting": "[2]", "result": "actin depolymerization has occurred"}]}, {"compound": "CC1(C)S[C@@H]2[C@H](NC(=O)[C@H](N)c3ccccc3)C(=O)N2[C@H]1C(=O)O", "note": "[ampicillin, Ampicillin]", "values": [{"measurement": "strain sensibility to ampicillin", "setting": "[9]", "result": "ampicillin‐sensible"}]}, {"compound": "[4,5‐dichloro‐[(N‐methyl‐N’(2‐hydroxy‐2‐phenyl‐ethyl)imidazole‐2‐ylidene]silver(I)] acetate [Compound 6]", "values": [{"measurement": "MIC", "setting": "[6]", "result": 10, "unit": "mg/L"}, {"measurement": "MIC", "setting": "[7]", "result": 5, "unit": "mg/L"}, {"measurement": "MIC", "setting": "[8]", "result": 10, "unit": "mg/L"}, {"measurement": "IC50", "setting": "[3]; MDA‐MB‐231, MTT, 72 h", "result": "38.1 ± 0.8", "unit": "µM"}, {"measurement": "IC50", "setting": "[4]; MCF‐7, MTT, 72 h", "result": "13.2 ± 0.3", "unit": "µM"}, {"measurement": "IC50", "setting": "[5]; [14]", "result": "> 200", "unit": "µM"}, {"measurement": "effect on actin polymerization", "setting": "[1]", "result": "inhibitory activity on the polymerization of G‐actin, higher than that of CB"}, {"measurement": "time to reach the lowest point of the polymerization curve", "setting": "[1]", "result": "around 12 minutes"}, {"measurement": "actin polymerization curve, RFU reached (lowest point/plateau)", "setting": "[1]", "result": "approximately 13,000 RFU"}, {"measurement": "effect on actin depolymerization", "setting": "[2]", "result": "able to act as a depolymerization inducer"}, {"measurement": "actin cytoskeleton organization / cell morphology", "setting": "[10]", "result": "caused comparable disorganization of this structure"}, {"measurement": "inhibition of hTopo I activity", "setting": "[11]", "result": "total inhibition of the enzyme activity"}, {"measurement": "inhibition of hTopo II activity", "setting": "[12]; 1 μM", "result": "did not produce the enzyme inhibition"}, {"measurement": "inhibition of hTopo II activity", "setting": "[12]; 10 μM", "result": "totally inhibit the hTopo II activity"}, {"measurement": "apoptosis (green nuclear fluorescence, DNA fragmentation)", "setting": "[13]", "result": "induced apoptosis"}]}]}
